Measured values from different studies.
Compare with care: the assays were run in different laboratories.
EGFR L858R: Epidermal growth factor receptor (EGFR, Homo sapiens, UniProt P00533, L858R)
EGFR L858R/T790M: Epidermal growth factor receptor (EGFR, Homo sapiens, UniProt P00533, L858R/T790M)

| SMILES | target | read-out | mode | technique | tested at | measurement | result |
| --- | --- | --- | --- | --- | --- | --- | --- |
| CO[C@@H]1[C@H](N(C)C(=O)c2ccccc2)C[C@H]2O[C@]1(C)n1c3ccccc3c3c4c(c5c6ccccc6n2c5c31)C(=O)NC4 | Epidermal growth factor receptor (EGFR, Homo sapiens, UniProt P00533, A750P/del747-749) | enzyme activity | inhibitor |  | 1 µM | inhibition | 74% |
| CCCCC(=O)Nc1ccc(-c2ccc3ncn(CCC)c(=O)c3c2)cn1 | Epidermal growth factor receptor (EGFR, Homo sapiens, UniProt P00533, del746-750) | binding |  | competition with immobilised ligand | 0.5 µM | remaining binding | 95% |
| COc1ccc2[nH]c3c4[nH]c5ccc(OC)cc5c4c4c(c3c2c1)C(=O)NC4=O | EGFR L858R | binding |  |  | 1 µM | remaining binding | 50% |
| C1=C/COCc2cc(ccc2OCCN2CCCC2)Nc2nccc(n2)-c2cccc(c2)COC/1 | EGFR L858R | binding |  |  | 0.1 µM | remaining binding | 71% |
| COc1ccc2oc(-c3ccc4nc(N)oc4c3)c/c(=N\c3ccccc3NC(=O)CCN)c2c1 | EGFR L858R/T790M | cell-free assay |  |  | 1 µM | remaining signal | 106% |
| CN1CCN(C(=O)c2ccc(NC(=O)Nc3ccc(N(C)c4ccnc(Nc5ccc(CS(C)(=O)=O)cc5)n4)cc3)cc2)CC1 | EGFR L858R | binding |  |  | 1 µM | remaining binding | 92% |
| C=CC(=O)N1CCC([C@@H]2CCNc3c(C(N)=O)c(-c4ccc(Oc5ccccc5)cc4)nn32)CC1 | Epidermal growth factor receptor (EGFR, Homo sapiens, UniProt P00533, L861Q) | cell-free assay |  |  | 1 µM | inhibition | 73% |
| Cc1ccc(NC(=O)c2ccnc(C(F)(F)F)c2)cc1-c1cc(OCCO)nc(N2CCOCC2)c1 | EGFR L858R/T790M | binding |  |  | 1 µM | remaining binding | 84% |
| CC#CC(=O)N1CCC[C@H]1c1nc(-c2ccc(C(=O)Nc3ccccn3)cc2)c2c(N)nccn12 | Epidermal growth factor receptor (EGFR, Homo sapiens, UniProt P00533, G719C) | enzyme activity | inhibitor |  | 1 µM | inhibition | 3% |
